# TAAR1 agonist – human TAAR1 agonists, primary screen, Fluo-8 calcium fluorescence, CHO RD-HGA16 cells; Trace amine-associated receptor 1 (Homo sapiens), Q96RJ0; vehicle wells 0%, saturating PEA agonist 100%; activation, % at 3 µM; 360,000 tested, 0.99% active; AID 624467, 2012;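 active = activation above the mean activation of all test compounds in the run plus 3 SD, cut at about 38% in these data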
#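 System: CHO RD-HGA16 cells carrying human TAAR1 plus Gα16; Incubation: 17-24 h seeding, 75 min 37 °C dye, 30 min RT; Measured by: Fluo-8 fluorescence, 5 s baseline then 140 s kinetic read; Control set: DMSO and PEA EC100; Replication: single well for each compound.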
# M4 ag – human M4 muscarinic receptor agonists, primary screen, CHO-K1 cells, Fluo-8 calcium fluorescence; Muscarinic acetylcholine receptor M4 (Homo sapiens), P08173; CHO-K1 hM4/Gqi5; vehicle 0%, full acetylcholine response 100%; activation, % at 3 µM; 360,000 tested, 0.14% active; AID 624127, 2012;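 active = activation above the run mean over all test wells plus 3 SD, cut at about 32% in these data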;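 also: peak over basal fluorescence ratio per well then scaled between controls; 0% = DMSO wells and 100% = acetylcholine at EC100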
# Target sequence (P08173 whole entry, looked up): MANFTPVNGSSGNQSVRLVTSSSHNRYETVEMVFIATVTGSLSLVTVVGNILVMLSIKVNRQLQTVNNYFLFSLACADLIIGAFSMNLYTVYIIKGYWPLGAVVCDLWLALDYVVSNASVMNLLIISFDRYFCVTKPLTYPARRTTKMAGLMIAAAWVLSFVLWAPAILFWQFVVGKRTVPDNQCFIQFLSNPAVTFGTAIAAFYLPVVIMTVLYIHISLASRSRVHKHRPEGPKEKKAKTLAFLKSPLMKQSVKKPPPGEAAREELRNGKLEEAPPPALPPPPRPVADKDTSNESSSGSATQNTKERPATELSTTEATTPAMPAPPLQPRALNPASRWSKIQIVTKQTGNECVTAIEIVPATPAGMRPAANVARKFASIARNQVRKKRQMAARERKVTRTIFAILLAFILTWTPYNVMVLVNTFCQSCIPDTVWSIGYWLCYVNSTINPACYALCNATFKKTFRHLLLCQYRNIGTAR
# CHRM4 PAM – human M4 muscarinic receptor positive allosteric modulators, primary screen, CHO-K1 cells, Fluo-8 calcium fluorescence; 360,000 tested, 0.4% active; AID 624126, 2012; activation, % at 3 µM; CHO-K1 hM4/Gqi5, ACh EC20; 0% = ACh EC20, 100% = maximal ACh;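 active = activation above its plate's cutoff, the mean activation of sample wells plus 3 SD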
# TAAR1 antagonist – human TAAR1 antagonists, primary screen, Fluo-8 calcium fluorescence, CHO RD-HGA16 cells. Trace amine-associated receptor 1 (Homo sapiens), Q96RJ0. antagonist. inhibition, % at 3 µM. 360,000 tested, 1.5% active;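 active = inhibition above a per-plate cutoff, the mean inhibition of test compounds on that plate plus 3 SD, cut at about 49% in these data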;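 also: 0% = DMSO plus EC80 beta-PEA response and 100% = DMSO alone without agonist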
#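 System: CHO RD-HGA16 cells bearing hTAAR1. Reagent: EC80 β-phenethylamine stimulus. Schedule: seeding 17-24 h prior, 75-min 37 °C, 30-min RT dye loading. Signal: Fluo-8 intracellular calcium dye fluorescence, real-time kinetic reads. Read-out: % inhibition from peak post-agonist over basal fluorescence ratio. Benchmarks: vehicle wells and EC80 agonist wells. Replicates: n of 1.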
# CHRM4 antagonist – human M4 muscarinic receptor antagonists, primary screen, CHO cells, Fluo-8 calcium fluorescence; inhibition, % at 3 µM; 360,000 tested, 0.73% active; CHO-hM4 cells, ACh EC80;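 active = inhibition above its plate's cutoff, the mean inhibition of sample wells plus 3 SD, cut at about 27% in these data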;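 also: 0% = acetylcholine EC80 with DMSO and 100% = DMSO without agonist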
# TAAR1 ag conf – human TAAR1 agonists, retest of hits, confirmation, Fluo-8 calcium fluorescence, CHO RD-HGA16 cells. shares compounds with TAAR1 agonist. scaled: DMSO 0%, maximal phenethylamine 100%. activation, % at 3 µM. 2,400 tested, 82% active. AID 651783, 2012;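 active = activation above a cutoff set at the run's mean compound activation plus 3 SD, cut at about 39% in these data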
# Ga16 nonsel ag – nonselective calcium mobilization agonists, CHO-Ga16 cells, counter-screen for hTAAR1 agonist project, cell-based, fluorescence, CHO-Ga16 parental line; shares compounds with TAAR1 agonist; Fluo-8 calcium fluorescence; normalized to maximal ATP response, DMSO zero; activation, % at 3 µM; 2,400 tested, 50% active;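 active = activation above the run cutoff, the mean activation over all tested wells plus 3 SD, cut at about 12% in these data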;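 also: 0% = DMSO wells and 100% = maximal ATP response on the peak over basal ratio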
# TAAR1 desens – TAAR1 desensitization by agonist hits, confirmation, counter-screen for TAAR1 agonist project, cell-based, fluorescence, tachyphylaxis. shares compounds with TAAR1 agonist. AID 651951, 2012. 2,400 tested, 46% active. CHO RD-HGA16 hTAAR1, Fluo-8 calcium, beta-PEA response inhibition. inhibition, % at 3 µM;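 active = inhibition above the run cutoff, the mean inhibition of all test compounds plus 3 SD, cut at about 49% in these data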;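 also: beta-PEA stimulus applied at its EC80; loss of beta-PEA calcium signal after compound pretreatment read as receptor desensitization; 0% = DMSO with beta-PEA at EC80 and 100% = DMSO alone without agonist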
# Ga16 nonsel ant – inhibition of ATP-evoked calcium response in CHO-Ga16 cells, counter-screen for TAAR1 agonist project, cell-based, fluorescence | shares compounds with TAAR1 agonist | CHO-Ga16 ATP-induced calcium, Fluo-8 fluorescence | inhibition, % at 3 µM | 2,400 tested, 39% active;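 active = inhibition above the plate's mean compound inhibition plus 3 SD, computed per plate, cut at about 22% in these data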;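 also: 0% = EC80 ATP with DMSO and 100% = DMSO wells without ATP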
# Numbers without * were called inactive; x = no result shown. Sampled rows, rich in hits. Any-hit rate of the full collection: about 3%.
SMILES,TAAR1 agonist,M4 ag,CHRM4 PAM,TAAR1 antagonist,CHRM4 antagonist,TAAR1 ag conf,Ga16 nonsel ag,TAAR1 desens,Ga16 nonsel ant
Cc1ccccc1-c1cccc2[nH]c3c(c12)CCN1C(=O)[C@H]2[C@H](C)ON(C)[C@H]2C[C@@H]31,10.4,x,x,18.3,x,x,x,x,x
CN(C)c1ccc(C=NCC2COc3ccccc3O2)cc1 (stereo unspecified),75.3*,0.3,1.7,12.7,1.9,82.2*,3.7,59.2*,6.9
COc1ccccc1CCNC(=O)C(=O)NCC1OCCN1S(=O)(=O)c1ccc([N+](=O)[O-])cc1 (stereo unspecified),45.9*,7.6,-6.8,-21.4,-1.7,72.5*,3.0,13.0,6.5
O=C(CN1CCc2ccccc2C1)Nc1ccccc1C(F)(F)F,55.9*,-1.2,2.2,4.4,-1.2,74.7*,10.0,51.6*,3.8
COc1ccc(-c2cc(C(=O)NCC(C)C)no2)cc1,72.2*,1.1,1.9,41.8,1.4,-1.1,2.2,76.9*,20.0
CN(C[C@@H](Cc1cccc2ccccc12)N(C[C@H](Cc1ccccc1)N(CCc1ccccc1)N=O)N=O)N=O,50.9*,0.8,18.2,7.9,1.2,76.5*,3.5,18.1,7.9
O=C1NC[C@@H](CCCCN2C[C@H](Cc3ccccc3)N(CCc3ccccc3)C(=O)C2=O)N(CCc2ccccc2)C1=O,2.5,0.2,14.7,-7.4,-15.8,x,x,x,x
O=C(O)C1CCCCC1C(=O)NCCCc1ccccc1 (stereo unspecified),67.9*,0.3,-2.5,0.5,3.4,50.0*,-0.4,-3.4,-3.1
CCOCCCNC(=O)C1c2ccccc2Oc2ccccc21,3.0,-0.6,5.2,4.2,-13.7,x,x,x,x
Cc1nn(-c2ccccc2)c(Cl)c1C1C(C#N)=C(N)Oc2c1c(C)nn2-c1ccccc1 (stereo unspecified),61.3*,1.0,2.3,24.9,0.8,57.8*,34.0*,35.9,25.3*
CCCCN(C(=O)NC(=O)Nc1ccccc1C)S(C)(=O)=O,11.6,2.8,3.5,-8.8,-1.5,x,x,x,x
CCCc1c(C(=O)N/N=C(\C)c2ccccn2)nnn1-c1nonc1N,3.1,0.7,0.1,-14.9,-0.2,x,x,x,x
CC(C)(C)C(=O)NNC(=O)c1cc(C(C)(C)C)nn1Cc1ccccc1,-0.7,11.2,-29.4,-18.1,3.9,x,x,x,x
C/C(=N\NC(=O)c1cc2ccccc2cc1O)c1ccccn1,4.8,3.2,11.0,-1.9,-5.9,x,x,x,x
Cc1ccc(-n2c(=O)cc(N3CCc4ccccc4C3)[nH]c2=O)cc1,87.2*,-0.6,-8.9,2.8,15.4,4.0,0.2,8.6,5.7
CCCCNc1nc2c(c(=O)[nH]c(=O)n2C)n1CCCc1ccccc1,-0.5,0.1,-1.3,-20.9,-8.3,x,x,x,x
Nc1ccn([C@@H]2O[C@H](C(=O)N[C@H](Cc3ccccc3)C(=O)NCc3cccc4c3OCO4)[C@@H](O)[C@H]2O)c(=O)n1,-0.4,x,x,5.4,x,x,x,x,x
COc1ccc(S(=O)(=O)N(C)C[C@@H]2OCc3cnnn3CCCC(=O)N([C@H](C)CO)C[C@@H]2C)cc1,1.8,0.6,-0.8,5.0,-13.0,x,x,x,x
O=C(Nc1ccc(Cl)c([N+](=O)[O-])c1)c1ccc(NCCCN2CCOCC2)c([N+](=O)[O-])c1,75.5*,7.8,3.6,91.1*,-5.9,76.8*,28.0*,98.8*,35.2*
COC(=O)c1ccc(-c2ccc(CNCC(O)c3ccccc3)o2)cc1 (stereo unspecified),39.2*,5.0,5.7,1.6,-6.2,26.0,4.7,14.2,4.7
Cn1c2c(c(=O)n(C)c1=O)CN(CCc1ccccc1)CN2,91.3*,1.2,3.6,60.5*,6.0,73.7*,2.6,45.0,8.5
CN(C[C@H](Cc1ccccc1)N(C[C@H](c1ccccc1)N(CCc1ccccc1)N=O)N=O)N=O,34.6,1.0,-1.0,18.5,4.9,x,x,x,x
CCCCc1c(-c2ccccc2OC)ncn1CCc1cccc(OC)c1,25.1,18.5,-8.1,17.4,0.3,x,x,x,x
O=C(NCCc1ccccc1)C1CC(=O)N(CCc2ccccc2)C1 (stereo unspecified),43.8*,0.7,4.8,-6.2,8.6,67.5*,0.1,30.2,8.1
O=C(c1ccccc1)c1ccc(OCC(O)CNC2CCCc3ccccc32)cc1 (stereo unspecified),18.9,1.6,-6.5,-22.2,7.5,x,x,x,x
SMILES,TAAR1 agonist,M4 ag,CHRM4 PAM,TAAR1 antagonist,CHRM4 antagonist,TAAR1 ag conf,Ga16 nonsel ag,TAAR1 desens,Ga16 nonsel ant
CCN(CC)CCCN1C(=O)CSC1c1ccc([N+](=O)[O-])cc1 (stereo unspecified),52.0*,1.0,-0.3,7.2,4.8,1.2,1.6,9.0,3.9
Cc1ccc(-c2nc(CS(=O)CC(=O)NCc3ccc(Cl)cc3)c(C)o2)cc1 (stereo unspecified),-0.6,0.3,8.7,-23.5,-15.0,x,x,x,x
CN(C)c1ccc(/C=C/C(=O)c2ccccc2)cc1[N+](=O)[O-],0.1,0.1,-5.6,-8.4,-0.6,x,x,x,x
c1ccc(C2CNCCc3ccccc32)cc1 (stereo unspecified),63.7*,1.7,-0.4,74.4*,2.2,94.7*,1.2,92.1*,8.1
CN(C)S(=O)(=O)c1cccc(CNCC2COc3ccccc3O2)c1 (stereo unspecified),58.8*,6.2,3.8,-13.2,-6.8,88.4*,21.1*,33.8,2.5
CC(CNC(=O)C1CCCCC1C(=O)O)c1ccccc1 (stereo unspecified),x,0.5,2.5,x,-4.5,x,0.7,x,10.7

# High-throughput results as filed in PubChem.
